Data reported in ChEMBL document CHEMBL1140061, “Novel azolyl-(phenylmethyl)]aryl/heteroarylamines: potent CYP26 inhibitors and enhancers of all-trans retinoic acid activity in neuroblastoma cells” (Bioorg Med Chem, 2008).
Active and inactive are the calls of the source. The rule behind the calls is not given here.

Assays:
Cytochrome P450 26A1 = target: T1, Cytochrome P450 26A1 (Homo sapiens, UniProt O43174); assay: Inhibition of CYP26A1 in human MCF7 cells
T1 sequence (O43174 whole entry): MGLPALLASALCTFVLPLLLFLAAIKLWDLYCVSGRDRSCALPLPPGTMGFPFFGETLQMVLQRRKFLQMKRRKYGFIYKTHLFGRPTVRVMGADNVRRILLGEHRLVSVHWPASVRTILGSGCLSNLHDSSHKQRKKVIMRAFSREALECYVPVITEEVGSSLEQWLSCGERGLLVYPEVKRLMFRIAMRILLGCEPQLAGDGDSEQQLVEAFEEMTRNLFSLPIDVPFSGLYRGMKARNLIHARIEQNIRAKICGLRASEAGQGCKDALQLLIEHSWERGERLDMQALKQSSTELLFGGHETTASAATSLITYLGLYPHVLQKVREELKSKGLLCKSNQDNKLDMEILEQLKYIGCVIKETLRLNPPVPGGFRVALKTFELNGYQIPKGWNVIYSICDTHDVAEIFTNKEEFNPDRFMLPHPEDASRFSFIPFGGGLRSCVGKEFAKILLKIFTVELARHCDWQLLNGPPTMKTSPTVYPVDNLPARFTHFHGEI

SH-SY5Y [1] = assay: Increase in all-trans retinoic acid-induced CYP26B1 mRNA expression in human SH-SY5Y cells at 10 uM relative to R116010; assay type: functional, cell-based
SH-SY5Y [2] = assay: Increase of CYP26B1 mRNA expression in human SH-SY5Y cells; assay type: functional, cell-based
Outline: (§1)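 SH-SY5Y neuroblastoma cells were grown at 37 °C in RPMI 1640 with 10% foetal calf serum and 2 mM L-glutamine under 5% CO2. Inhibitor was given alone or with atRA (DMSO vehicle) for 24 h. Total RNA was reverse transcribed and CYP26B1 was measured by TaqMan real-time PCR, normalised to β-actin. Results are fold change versus atRA-only cells by the comparative Ct method, mean ± S.E.M., n ≥ 3.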

T47D = assay: Inhibition of all-trans retinoic acid metabolism in human T47D cells; assay type: functional, cell-based
SH-SY5Y [3] = assay: Increase of all-trans retinoic acid-induced CYP26B1 mRNA expression in human SH-SY5Y cells at 1 uM after 24 hrs relative to all-trans retinoic acid; assay type: functional; outline: as §1
SH-SY5Y [4] = assay: Increase in all-trans retinoic acid-induced CYP26B1 mRNA expression in human SH-SY5Y cells at 0.01 to 10 uM after 24 hrs relative to all-trans retinoic acid; assay type: functional; conditions: in the assay text read “0.1 to 10 uM” for “0.01 to 10 uM”; outline: as §1

Question: Which results are given for c1ccc(C(c2ccc(Nc3ccc4ccccc4c3)cc2)n2ccnc2)cc1 (stereo unspecified)?
Answer: IC50 (Cytochrome P450 26A1): 0.5 µM; Activity (SH-SY5Y [1]): Active; Activity (SH-SY5Y [2]): inactive

Question: For c1ccc(Nc2ccc(C(c3ccccc3)n3ccnc3)cc2)cc1 (stereo unspecified), which IC50 (Cytochrome P450 26A1) is on record?
Answer: The IC50 was 5 µM.

Question: What does the source list for C[C@H]([C@@H](c1ccc(Nc2nc3ccccc3s2)cc1)n1ccnc1)N(C)C?
Answer: IC50 (T47D): 0.0087 µM; fold change (FC) (SH-SY5Y [3]): 5

Question: c1ccc(Nc2ccc(C(c3ccccc3)n3cncn3)cc2)cc1 (stereo unspecified) was tested. Which IC50 (Cytochrome P450 26A1) did it give?
Answer: The IC50 was 5 µM.

Question: And the Activity (SH-SY5Y [3])?
Answer: The Activity was “inactive”.

Question: c1ccc(C(c2ccc(Nc3nc4ccccc4o3)cc2)n2ccnc2)cc1 (stereo unspecified) was tested. Which IC50 (Cytochrome P450 26A1) did it give?
Answer: Its IC50 is 0.9 µM.

Question: What about the Activity (SH-SY5Y [2]) of the same compound?
Answer: The Activity was “inactive”.

Question: What about the “fold change (FC)” value (SH-SY5Y [4]) of the same compound?
Answer: Its value is 4.

Question: c1ccc(C(c2ccc(Nc3nc4ccccc4s3)cc2)n2ccnc2)cc1 (stereo unspecified) was tested. Which IC50 (Cytochrome P450 26A1) did it give?
Answer: The IC50 was 1.5 µM.

Question: What about the Activity (SH-SY5Y [2]) of the same compound?
Answer: The Activity was “inactive”.

Question: And the “fold change (FC)” value (SH-SY5Y [4])?
Answer: Its value is 2.

Question: For c1ccc(C(c2ccc(Nc3nc4ccccc4[nH]3)cc2)n2ccnc2)cc1 (stereo unspecified), which IC50 (Cytochrome P450 26A1) is on record?
Answer: The IC50 was 2.5 µM.

Question: For CC(c1ccc(Nc2ccc3ccccc3c2)cc1)n1ccnc1 (stereo unspecified), which IC50 (Cytochrome P450 26A1) is on record?
Answer: The IC50 was 15 µM.

Question: For c1ccc(C(c2ccc(Nc3ccc4c(c3)CCC4)cc2)n2ccnc2)cc1 (stereo unspecified), which IC50 (Cytochrome P450 26A1) is on record?
Answer: The IC50 was 1 µM.

Question: For CC(c1ccc(Nc2ccccc2)cc1)n1cncn1 (stereo unspecified), which IC50 (Cytochrome P450 26A1) is on record?
Answer: Its IC50 is over 50 µM.

Question: With c1ccc(-c2ccc(C(c3cc4ccccc4o3)n3cncn3)cc2)cc1 (stereo unspecified) as the compound, how does the IC50 (Cytochrome P450 26A1) read?
Answer: The IC50 was 7 µM.

Question: For CC(c1ccc(Nc2ccccc2)cc1)n1ccnc1 (stereo unspecified), which IC50 (Cytochrome P450 26A1) is on record?
Answer: Its IC50 is 35 µM.

Question: CCc1ccc(C(c2cc3ccccc3o2)n2cncn2)cc1 (stereo unspecified) was tested. Which IC50 (Cytochrome P450 26A1) did it give?
Answer: Its IC50 is 4.5 µM.
